{"source": "paper PMC3517082", "about": "(Molecular nutrition & food research, 2011)", "key": {"Trx2": {"system": "Trx2", "conditions": "cited from earlier work"}, "GSH [1]": {"system": "GSH", "conditions": "human endothelial cells, pretreatment; cited from earlier work"}, "Trx1": {"system": "Trx1", "conditions": "cited from earlier work"}, "[2]": {"conditions": "cited from earlier work"}, "[3]": {"system": "human endothelial HMEC-1 cells", "conditions": "12.5 μM acrolein; cited from earlier work"}, "[4]": {"conditions": "depending on the cell type; cited from earlier work"}, "ASK1 bound to Trx1": {"target": "ASK1 bound to Trx1 (Homo sapiens, UniProt P10599)", "sequence (P10599 2-105 limits assumed)": "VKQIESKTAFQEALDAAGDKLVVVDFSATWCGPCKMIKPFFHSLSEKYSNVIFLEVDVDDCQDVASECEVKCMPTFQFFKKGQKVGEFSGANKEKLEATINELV", "assay": "Immunoprecipitation of ASK1 bound to Trx1 in HMEC-1 cells", "format": "cell-based", "conditions": "acrolein 30 min"}, "Human endothelial cells": {"system": "Human endothelial cells", "conditions": "30 min; cited from earlier work"}, "catalase": {"system": "catalase", "conditions": "25 μM acrolein, 30 min, human umbilical vein endothelial cells; cited from earlier work"}, "JNK": {"system": "JNK", "assay": "JNK phosphorylation western blot in HMEC-1 cells", "format": "cell-based, human", "summary_of_the_method": "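HMEC-1 endothelial cells given acrolein; anisomycin at 200 ng/ml served as positive activator, and untreated cells as reference. Immunoblots probed for phospho-JNK (Thr183/Tyr185) and with anti-pan-JNK for total JNK. n = 3–5 independent treatments for each condition.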"}, "TrxR [5]": {"system": "TrxR", "conditions": "A549 cells, cited from earlier work"}, "[6]": {"target": "glyceraldehyde-3-phosphate dehydrogenase (GAPDH) (Homo sapiens, UniProt P04406)", "sequence (P04406 whole entry)": "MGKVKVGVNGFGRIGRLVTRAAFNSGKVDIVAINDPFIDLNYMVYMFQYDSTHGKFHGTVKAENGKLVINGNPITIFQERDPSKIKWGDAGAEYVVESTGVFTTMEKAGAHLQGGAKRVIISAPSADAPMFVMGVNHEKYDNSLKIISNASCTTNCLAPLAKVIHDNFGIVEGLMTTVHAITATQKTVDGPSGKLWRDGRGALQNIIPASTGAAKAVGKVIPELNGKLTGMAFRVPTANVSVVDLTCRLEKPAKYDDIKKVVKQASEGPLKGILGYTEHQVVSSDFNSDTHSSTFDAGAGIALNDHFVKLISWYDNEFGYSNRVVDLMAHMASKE", "assay": "GAPDH specific activity in BEAS-2B cells", "format": "cell-based", "conditions": "30 min acrolein", "summary_of_the_method": "(§1)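 BEAS-2B normal human bronchial epithelial cells exposed to acrolein for 30 min, with vehicle-alone cultures as controls. Specific activity of TrxR, glutathione reductase (GSSG-R) and GAPDH determined by enzymatic assay. Significance (P < 0.01) judged against vehicle-treated cells.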"}, "Prx3": {"system": "Prx3", "conditions": "acrolein-treated human bronchial cells; cited from earlier work"}, "TrxR [7]": {"system": "TrxR", "assay": "TrxR specific activity in normal human bronchial epithelial cells", "format": "cell-based", "conditions": "BEAS-2B cells, 2.5 μM acrolein, 30 min", "summary_of_the_method": "as §1"}, "glutathione peroxidase": {"system": "glutathione peroxidase", "conditions": "25 μM acrolein, 30 min, human umbilical vein endothelial cells; cited from earlier work"}, "NF-κB [8]": {"system": "NF-κB", "conditions": "bovine endothelial cells; cited from earlier work"}, "GSH [9]": {"system": "GSH", "assay": "GSH levels in human endothelial cells", "format": "cell-based", "conditions": "HMEC-1 cells, acrolein 30 min, recovery 1 or 2 h"}, "glutathione reductase": {"system": "glutathione reductase", "conditions": "25 μM acrolein, 30 min, human umbilical vein endothelial cells; cited from earlier work"}, "NF-κB [10]": {"system": "NF-κB", "conditions": "A549 cells; cited from earlier work"}, "AP-1": {"system": "AP-1", "conditions": "A549 cells, reporter construct; cited from earlier work"}, "TrxR [11]": {"system": "TrxR", "conditions": "25 μM acrolein for 30 min, human umbilical vein endothelial cells; cited from earlier work"}, "TrxR [12]": {"system": "TrxR", "conditions": "BEAS-2B cells, cited from earlier work"}, "Purified TrxR": {"system": "Purified TrxR", "conditions": "1 μM acrolein; cited from earlier work"}, "Trx": {"system": "Trx", "conditions": "cited from earlier work"}, "p38": {"system": "p38", "assay": "p38 phosphorylation western blot in HMEC-1 cells", "format": "cell-based, human", "summary_of_the_method": "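HMEC-1 cells treated with acrolein, with anisomycin (200 ng/ml) as a known activator and untreated cells as controls. Western blots probed with anti-phospho-p38 (Thr180/Tyr182) and anti-p38α for total p38α. 3–5 independent treatments per condition, compared against untreated control.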"}, "Prx1": {"system": "Prx1", "conditions": "acrolein-treated human bronchial cells; cited from earlier work"}, "[13]": {"target": "glutathione reductase (GSSG-R) (Homo sapiens, UniProt P00390)", "sequence (P00390 44-522)": "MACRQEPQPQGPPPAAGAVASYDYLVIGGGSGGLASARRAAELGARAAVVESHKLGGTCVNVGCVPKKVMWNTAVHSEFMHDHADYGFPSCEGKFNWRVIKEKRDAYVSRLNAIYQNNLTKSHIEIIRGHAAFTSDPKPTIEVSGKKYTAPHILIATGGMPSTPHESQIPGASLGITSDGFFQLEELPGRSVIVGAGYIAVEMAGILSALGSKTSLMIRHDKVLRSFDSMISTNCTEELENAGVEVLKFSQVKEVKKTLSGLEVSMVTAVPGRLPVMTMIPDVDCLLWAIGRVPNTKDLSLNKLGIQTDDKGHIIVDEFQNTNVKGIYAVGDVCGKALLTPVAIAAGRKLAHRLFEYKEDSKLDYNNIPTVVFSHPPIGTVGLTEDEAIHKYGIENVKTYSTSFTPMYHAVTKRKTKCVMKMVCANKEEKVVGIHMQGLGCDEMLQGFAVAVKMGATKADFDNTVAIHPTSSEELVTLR", "assay": "Glutathione reductase specific activity in BEAS-2B cells", "format": "cell-based", "conditions": "bronchial cells (BEAS-2B), 30 min", "summary_of_the_method": "as §1"}, "superoxide dismutase": {"system": "superoxide dismutase", "conditions": "25 μM acrolein, 30 min, human umbilical vein endothelial cells; cited from earlier work"}, "NF-κB [14]": {"system": "NF-κB", "conditions": "cited from earlier work"}, "[15]": {"system": "human endothelial HMEC-1 cells", "assay": "Protection of human endothelial cells from acrolein toxicity / cell death", "format": "cell-based"}, "TrxR [16]": {"system": "TrxR", "conditions": "50 μM 4-HNE for 6 hr, HeLa cells; cited from earlier work"}, "[17]": {"conditions": "human endothelial cells, limited experiments"}, "[18]": {"conditions": "5 μM acrolein, human endothelial and bronchial epithelial cells"}}, "note": "“Also recorded” adds a separate entry of the source. Like-named read-outs stand apart in the source and are kept apart here.", "data": [{"smiles": "CC(=O)N[C@@H](CS)C(=O)O", "note": "[NAC, N-acetylcysteine, reference compound]", "values": [{"measurement": "protection of Trx2 from acrolein", "setting": "Trx2; [17]", "value": "did not protect"}, {"measurement": "increase in GSH levels", "setting": "GSH [1]", "value": 31, "unit": "%"}, {"measurement": "protection of Trx1 redox state from acrolein", "setting": "Trx1; human endothelial cells, 2 hr pretreatment", "value": "partially protects"}]}, {"smiles": "N[C@@H](CCC(=O)N[C@@H](CS)C(=O)NCC(=O)O)C(=O)O", "note": "[GSH, reduced glutathione]", "values": [{"measurement": "pKa of thiol", "setting": "[2]", "value": 8.8}]}, {"smiles": "CCOC(=O)CNC(=O)[C@H](CS)NC(=O)CC[C@H](N)C(=O)O", "note": "[GSH-monoethyl ester]", "values": [{"measurement": "increase in GSH levels", "setting": "GSH [1]", "value": 64, "unit": "%"}, {"measurement": "protection of cells from acrolein", "setting": "[3]", "value": "only a minor protection"}]}, {"smiles": "C=CC=O", "note": "[acrolein, Prop-2-enal]", "values": [{"measurement": "toxicity relative to formaldehyde", "setting": "[4]", "value": "10-200 times"}, {"measurement": "ASK1 bound to Trx1 (IP, Fig. 4)", "setting": "ASK1 bound to Trx1", "value": "causes dissociation of ASK1 from Trx1"}, {"measurement": "cytotoxic concentration", "setting": "Human endothelial cells", "value": "≥ 5", "unit": "µM"}, {"measurement": "effect on catalase", "setting": "catalase", "value": "not inhibited"}, {"measurement": "phosphorylation of JNK (Fig. 6)", "setting": "JNK", "value": "causes phosphorylation of JNK"}, {"measurement": "inhibition of TrxR activity", "setting": "TrxR [5]; 50-75 μM acrolein for 30 min", "value": "ca. 65%"}, {"measurement": "TrxR activity recovered after acrolein removal", "setting": "TrxR [5]; 2-4 hr after acrolein removal", "value": "70-100%"}, {"measurement": "effect on reduced form of Trx2 (redox blot)", "setting": "Trx2; [18]", "value": "eliminate the reduced forms"}, {"measurement": "redox recovery of Trx2 after acrolein removal", "setting": "Trx2; [17]", "value": "not observed"}, {"measurement": "effect on cellular activity of glyceraldehyde phosphate dehydrogenase (Fig. 2)", "setting": "[6]", "value": "not significantly affected"}, {"measurement": "oxidation of Prx3 to dimers", "setting": "Prx3", "value": "near complete oxidation"}, {"measurement": "effect on TrxR activity (Fig. 2)", "setting": "TrxR [7]", "value": "markedly inhibits"}, {"measurement": "effect on reduced form of Trx1 (redox blot)", "setting": "Trx1; [18]", "value": "eliminate the reduced forms"}, {"measurement": "recovery of Trx1 redox state after acrolein removal", "setting": "Trx1; human endothelial cells, 4-hr acrolein-free period", "value": "modest recovery"}, {"measurement": "effect on glutathione peroxidase", "setting": "glutathione peroxidase", "value": "not inhibited; also recorded: unaffected"}, {"measurement": "effect on NF-κB DNA binding", "setting": "NF-κB [8]", "value": "blocks NF-κB DNA binding"}, {"measurement": "recovery of GSH levels once acrolein is removed (Fig. 3)", "setting": "GSH [9]", "value": "recover quickly"}, {"measurement": "effect on glutathione reductase", "setting": "glutathione reductase", "value": "not inhibited; also recorded: unaffected"}, {"measurement": "effect on NF-κB binding and activity", "setting": "NF-κB [10]", "value": "blocks both the binding and activity of NF-κB"}, {"measurement": "effect on AP-1 DNA binding and activity", "setting": "AP-1", "value": "decreases AP-1 binding to DNA and AP-1 activity"}, {"measurement": "inhibition of TrxR activity", "setting": "TrxR [11]", "value": 88, "unit": "%"}, {"measurement": "effect on TrxR activity at 1 μM", "setting": "TrxR [12]; 1 μM acrolein", "value": "significant inhibition"}, {"measurement": "recovery of TrxR activity after acrolein removal", "setting": "TrxR [12]; 4 hr after acrolein removal", "value": "does not recover"}, {"measurement": "acrolein concentration that strongly inhibits TrxR activity", "setting": "TrxR [12]", "value": "≥ 2.5", "unit": "µM"}, {"measurement": "irreversible inhibition of purified TrxR", "setting": "Purified TrxR", "value": 80, "unit": "%"}, {"measurement": "concentration for maximal inhibition of Trx activity", "setting": "Trx; A549 cancer cells", "value": "≥ 15", "unit": "µM"}, {"measurement": "recovery of Trx activity after acrolein removal", "setting": "Trx; A549 cells, 4 hr after acrolein removed", "value": "partial recovery"}, {"measurement": "phosphorylation of p38 (Fig. 5)", "setting": "p38", "value": "causes phosphorylation of p38"}, {"measurement": "oxidation of Prx1 to dimers", "setting": "Prx1", "value": "near complete oxidation"}, {"measurement": "inhibition of glutathione reductase activity (Fig. 2)", "setting": "[13]; 12.5 μM acrolein", "value": "ca. 40%"}, {"measurement": "effect on glutathione reductase activity (Fig. 2)", "setting": "[13]; 2.5 or 5 μM acrolein", "value": "not inhibited"}, {"measurement": "effect on superoxide dismutase", "setting": "superoxide dismutase", "value": "not inhibited; also recorded: unaffected"}]}, {"smiles": "O=C/C=C/c1ccccc1", "note": "[Cinnamaldehyde]", "values": [{"measurement": "effect on NF-κB activity", "setting": "NF-κB [14]", "value": "blocks NF-κB activity"}]}, {"smiles": "Oc1c2ccccc2c2c3c(cccc13)N=N2", "note": "[SP600125]", "values": [{"measurement": "effect on cell death by itself", "setting": "[15]; human endothelial HMEC-1 cells, inhibitor alone", "value": "increases cell death"}]}, {"smiles": "CCCCCC(O)/C=C/C=O", "note": "(stereo not drawn) [4-HNE, 4-hydroxynonenal]", "values": [{"measurement": "inhibition of TrxR activity", "setting": "TrxR [16]", "value": "ca. 60%"}]}, {"smiles": "C[S+]([O-])c1ccc(-c2nc(-c3ccncc3)c(-c3ccc(F)cc3)[nH]2)cc1", "note": "(stereo not drawn) [SB203580]", "values": [{"measurement": "protection from acrolein toxicity (Fig. 7)", "setting": "[15]; HMEC-1 cells, SB203580 10 μM 2 hr pretreatment, 5 and 12.5 μM acrolein 30 min, 14 hr in fresh medium", "value": "decreases acrolein toxicity; also recorded: protects"}]}]}
